Measured values collected from several papers.
Target: Ephrin type-A receptor 2 (EPHA2, Homo sapiens, UniProt P29317)

| SMILES | test | setting | measurement | value |
| --- | --- | --- | --- | --- |
| C=CC(=O)N1CCC[C@@H](n2nc(-c3ccc(Oc4ccccc4)cc3)c3c(N)ncnc32)C1 | enzyme activity, inhibitor | 1 µM | inhibition | 4% |
| COc1ccc2[nH]c3c4[nH]c5ccc(OC)cc5c4c4c(c3c2c1)C(=O)NC4=O | binding, competition with immobilised ligand | 1 µM | remaining binding | 85% |
| C#Cc1cnc(Nc2ccnc(CO)c2)nc1Nc1ccccc1S(C)(=O)=NC#N (stereo not shown) | cell-free assay | 1 µM | remaining signal | 70% |
| N#Cc1ccc(NC(=O)Nc2ccccc2)cc1 | cell-free assay, competition with immobilised ligand | 25 µM | remaining binding | 100% |
| C1=C/COCc2cc(ccc2OCCN2CCCC2)Nc2nccc(n2)-c2cccc(c2)COC/1 | binding | 0.1 µM | remaining binding | 100% |
| Cc1cc(O)c(-c2ccc([C@@H](C)CN(C)C)cc2)c2c1[nH]c(=O)c1sccc12 | cell-free assay, inhibitor | 0.1 µM | inhibition | -2.28% |
| Cc1ccc(NC(=O)c2ccnc(C(F)(F)F)c2)cc1-c1cc(OCCO)nc(N2CCOCC2)c1 | binding, competition with immobilised ligand | 1 µM | remaining binding | 63% |
| COc1ccc2oc(-c3ccc4nc(N)oc4c3)c/c(=N\c3ccccc3NC(=O)CCN)c2c1 | binding | 1 µM | remaining binding | 99% |
| CCCCC(=O)Nc1ccc(-c2ccc3ncn(CCC)c(=O)c3c2)cn1 | binding, competition with immobilised ligand | 0.5 µM | remaining binding | 100% |
| C=CC(=O)N1CCC([C@@H]2CCNc3c(C(N)=O)c(-c4ccc(Oc5ccccc5)cc4)nn32)CC1 | cell-free assay | 1 µM | inhibition | 10% |
